What was measured:
Assay type in all cases: functional, cell-based
[1] = system: H2981 cell line; experiment: Inhibition of [3H]thymidine incorporation in human lung adenocarcinoma cells in the absence of PGA enzyme; details: H2981, 4 h
Outline: (§1)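 H2981 human lung adenocarcinoma cells (10^7 cells/0.2 mL in IMDM with 10% FBS) were exposed to compound with or without added PGA at 37 °C for 4 h, then washed and counted. Triplicates were plated at 10^5 cells/mL, grown 24 h, and pulsed 24 h with [3H]thymidine (1 µCi/well). IC50 is the concentration giving 50% inhibition of incorporation.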

[2] = system: H2981 cell line; experiment: Inhibition of [3H]thymidine incorporation in human lung adenocarcinoma cells in the presence of PGA enzyme; outline: as §1
[3] = system: H2981 cell line; experiment: Inhibition of [3H]thymidine incorporation in human lung adenocarcinoma cells in the absence of PGA enzyme (compound + 10 micro g/mL calf intestine alkaline phosphatase); details: H2981, 4 h
Outline: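 H2981 cells in IMDM with 10% FBS were exposed to compound without PGA for 4 h at 37 °C. Calf intestinal alkaline phosphatase was added to the incubation at 10 µg/mL. Cells were then washed, plated in triplicate at 10^5 cells/mL, grown 24 h and pulsed 24 h with [3H]thymidine (1 µCi/well). IC50 is the concentration giving 50% inhibition of incorporation.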

Structure (SMILES)	IC50 [1] [µM]	IC50 ([2]; Homo sapiens, H2981, 4 h) [µM]	IC50 [3] [µM]	IC50 ([2]; h2981) [µM]
O=C(Cc1ccccc1)NC(Cc1ccc(N(CCCl)CCCl)cc1)C(=O)O (configuration not stated)	100	5	–	–
COc1cccc2c1C(=O)c1c(O)c3c(c(O)c1C2=O)C[C@@](O)(C(=O)CO)C[C@@H]3OC1CC(NC(=O)Cc2ccc(OP(=O)(O)O)cc2)C(O)C(C)O1 (stereo in doubt)	–	–	> 1000	0.7
COc1cccc2c1C(=O)c1c(O)c3c(c(O)c1C2=O)C[C@@](O)(C(=O)CO)C[C@@H]3O[C@H]1C[C@H](N)[C@H](O)[C@H](C)O1 [DOXORUBICIN]	0.7	–	–	–
N[C@@H](Cc1ccc(N(CCCl)CCCl)cc1)C(=O)O [MELPHALAN]	5	–	–	–

The next lines start with the values.

IC50 [1] [µM]	IC50 ([2]; Homo sapiens, H2981, 4 h) [µM]	IC50 [3] [µM]	IC50 ([2]; h2981) [µM]	Structure (SMILES)
> 1000	10	–	–	COc1cccc2c1C(=O)c1c(O)c3c(c(O)c1C2=O)C[C@@](O)(C(=O)CO)C[C@@H]3OC1CC(NC(=O)Cc2ccc(N)cc2)C(O)C(C)O1 (some centres not stated)
2	0.2	–	–	COc1cccc2c1C(=O)c1c(O)c3c(c(O)c1C2=O)C[C@@](O)(C(=O)CO)C[C@@H]3OC1CC(NC(=O)Cc2ccccc2)C(O)C(C)O1 (some centres not stated)
> 1000	–	–	4	COc1cccc2c1C(=O)c1c(O)c3c(c(O)c1C2=O)C[C@@](O)(C(=O)CO)C[C@@H]3OC1CC(NC(=O)Cc2ccc(OP(=O)(O)O)cc2)C(O)C(C)O1 (stereo in doubt; 4)
